Data from ChEMBL document CHEMBL4765376, “Discovery of an Orally Available Diazabicyclooctane Inhibitor (ETX0282) of Class A, C, and D Serine β-Lactamases” (J Med Chem, 2020).
≈ marks a conversion by molar mass, not a printed value. Calls of active or inactive are those of the source. The rule behind the calls is not given here.

Assays:
[1] = Inhibition of beta lactamase AmpC in Pseudomonas aeruginosa assessed as decrease in enzyme activity using nitrocefin as chromogenic substrate incubated for 60 mins by […] plate reader analysis
[2] = Inhibition of beta lactamase OXA-48 in Klebsiella pneumoniae assessed as decrease in enzyme activity using nitrocefin as chromogenic substrate incubated for 60 mins by absorbance plate reader analysis
Klebsiella pneumoniae [3] = assay: Inhibition of beta-lactamase activity in Klebsiella pneumoniae ARC561 assessed as MIC for cefpodoxime antibacterial activity at 4 ug/ml by CLSI based broth dilution method (reference value: 32 ug/ml); conditions: dose 4.0 µg/ml
[4] = Inhibition of beta lactamase TEM-1 in Escherichia coli assessed as decrease in enzyme activity using nitrocefin as chromogenic substrate incubated for 60 mins by […] plate reader analysis
[5] = Inhibition of beta lactamase AmpC in Pseudomonas aeruginosa assessed as decrease in enzyme activity using nitrocefin as chromogenic substrate incubated for 10 mins by […] plate reader analysis
[6] = Inhibition of beta lactamase TEM-1 in Escherichia coli assessed as decrease in enzyme activity using nitrocefin as chromogenic substrate incubated for 10 mins by […] plate reader analysis
[7] = Inhibition of beta lactamase OXA-48 in Klebsiella pneumoniae assessed as decrease in enzyme activity using nitrocefin as chromogenic substrate incubated for 10 mins by […] plate reader analysis
Escherichia coli [8] = assay: Inhibition of beta-lactamase activity in Escherichia coli ARC3627 assessed as MIC for cefpodoxime antibacterial activity at 4 ug/ml by CLSI based broth dilution method (Rvb >64 ug/ml); conditions: dose 4.0 µg/ml
Klebsiella pneumoniae [9] = assay: Antibacterial activity against Klebsiella pneumoniae ARC561 assessed as reduction in bacterial growth by CLSI based broth dilution method; assay type: functional
How it was run: (§1)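 Broth microdilution in CAMHB following CLSI.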

Escherichia coli [10] = assay: Antibacterial activity against Escherichia coli ARC3627 assessed as reduction in bacterial growth by CLSI based broth dilution method; assay type: functional; how it was run: as §1
[11] = Oral bioavailability in Sprague-Dawley rat at 10 mg/kg by LC/MS/MS analysis; assay type: ADME, organism-based; conditions: in vivo
How it was run: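 Jugular vein-cannulated male Sprague Dawley rats (180–200 g, n = 3/route). Intravenous arm: active acid at 10 mg/kg in 0.9% saline, plasma sampled 0.08–8 h. Oral arm: prodrug at a dose equivalent to 10 mg/kg acid in 25:75 PEG 400/WFI, plasma sampled 0.25–24 h. Levels by LC/MS/MS; F = (AUCpo/AUCiv) × 100.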

Enterobacter cloacae [12] = assay: Antibacterial activity against Enterobacter cloacae ARC 6055 drug resistant clinical isolates assessed as reduction in bacterial growth by CLSI based broth dilution method; assay type: functional
How it was run: (§2)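 Broth microdilution per CLSI in cation-adjusted Mueller–Hinton broth against drug-resistant clinical isolates; MIC read as the lowest concentration preventing bacterial growth.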

Klebsiella oxytoca = assay: Antibacterial activity against Klebsiella oxytoca ARC 5389 carbapenem resistant clinical isolates assessed as reduction in bacterial growth by CLSI based broth dilution method; assay type: functional; how it was run: as §2
Escherichia coli [13] = assay: In vivo antibacterial activity against multidrug-resistant Escherichia coli ARC 2687 infected in CD-1 mouse model of neutropenic thigh infection assessed as colony forming unit at 50 mg/kg, po administered at 6 hrs interval; assay type: functional, organism-based
How it was run: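 Female CD-1 mice (20–22 g, 3/arm) made neutropenic with ip cyclophosphamide, 150 mg/kg on day −4 and 100 mg/kg on day −1. Each thigh received an im inoculum of 5.5 × 10^6–1.6 × 10^7 CFU from saline suspension (OD625 0.1, diluted). Dosing began 2 h post-infection, q6h. Oral agents were given in 0.5% HPMC/0.1% Tween 80; meropenem was given sc in water. Thighs were taken at 24 h, homogenized and plated on TSA (35 °C overnight) for CFU counts.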

Klebsiella pneumoniae [14] = assay: Antibacterial activity against Klebsiella pneumoniae ARC 6098 drug resistant clinical isolates assessed as reduction in bacterial growth by CLSI based broth dilution method; assay type: functional; how it was run: as §2
Klebsiella pneumoniae [15] = assay: Antibacterial activity against Klebsiella pneumoniae ARC 6082 drug resistant clinical isolates assessed as reduction in bacterial growth by CLSI based broth dilution method; assay type: functional; how it was run: as §2
Citrobacter freundii = assay: Antibacterial activity against Citrobacter freundii ARC 3518 carbapenem resistant clinical isolates assessed as reduction in bacterial growth by CLSI based broth dilution method; assay type: functional; how it was run: as §2
Enterobacter cloacae [16] = assay: Antibacterial activity against Enterobacter cloacae ARC 6049 drug resistant clinical isolates assessed as reduction in bacterial growth by CLSI based broth dilution method; assay type: functional; how it was run: as §2
Klebsiella pneumoniae [17] = assay: Antibacterial activity against Klebsiella pneumoniae ARC 6107 carbapenem resistant clinical isolates assessed as reduction in bacterial growth by CLSI based broth dilution method; assay type: functional; how it was run: as §2
Klebsiella pneumoniae [18] = assay: Antibacterial activity against Klebsiella pneumoniae ARC 6088 carbapenem-resistant clinical isolates assessed as reduction in bacterial growth by CLSI based broth dilution method; assay type: functional; how it was run: as §2

| SMILES | IC50 [1] [nM] | IC50 [2] [nM] | MIC (Klebsiella pneumoniae [3]) | IC50 [4] [nM] | IC50 [5] [nM] | IC50 [6] [nM] | IC50 [7] [nM] | MIC (Escherichia coli [8]) | MIC (Klebsiella pneumoniae [9]) | MIC (Escherichia coli [10]) | bioavailability [11] [%] | other results |
| --- | --- | --- | --- | --- | --- | --- | --- | --- | --- | --- | --- | --- |
| CC1=C[C@@H]2CN(C(=O)N2OC(F)(F)C(=O)O)[C@@H]1C(N)=O | 12 | 14 | inactive | 1.5 | 50 | 1.2 | 75 | inactive | inactive | inactive | – | – |
| CC1=C[C@@H](C(N)=O)N2C[C@@H]1N(O[C@H](F)C(=O)O)C2=O | 140 | 70 | 0.25 µg/mL (≈ 0.915 µM) | 3.2 | 450 | 2.3 | 370 | < 0.06 µg/mL | – | – | – | – |
| CC1=C[C@@H]2CN(C(=O)N2O[C@H](F)C(=O)O)[C@@H]1C(N)=O | 11 | 15 | 0.25 µg/mL (≈ 0.915 µM) | 1.4 | 41 | 0.73 | 71 | 0.06 µg/mL (≈ 0.22 µM) | 32 µg/mL (≈ 117 µM) | 2 µg/mL (≈ 7.32 µM) | – | – |
| CC1=C[C@@H](C(N)=O)N2C[C@@H]1N(O[C@@H](F)C(=O)OC(C)C)C2=O | – | – | – | – | – | – | – | – | – | – | 84 | – |
| CC1=C[C@@H]2CN(C(=O)N2O[C@H](F)C(=O)OC(C)OC(=O)OC(C)C)[C@@H]1C(N)=O (stereo partly drawn) | – | – | – | – | – | – | – | – | – | – | 11 | – |
| COCC1=C(C(=O)O)N2C(=O)[C@@H](NC(=O)/C(=N\OC)c3csc(N)n3)[C@H]2SC1 [CEFPODOXIME] | – | – | – | – | – | – | – | – | 32 µg/mL (≈ 74.9 µM) | > 64 µg/mL | – | MIC (Enterobacter cloacae [12]): > 64 µg/mL; MIC (Klebsiella oxytoca): > 64 µg/mL; Activity (Escherichia coli [13]): inactive; MIC (Klebsiella pneumoniae [14]): > 64 µg/mL; MIC (Klebsiella pneumoniae [15]): > 64 µg/mL; MIC (Citrobacter freundii): > 64 µg/mL; MIC (Enterobacter cloacae [16]): > 64 µg/mL; MIC (Klebsiella pneumoniae [17]): > 64 µg/mL; MIC (Klebsiella pneumoniae [18]): > 64 µg/mL |
| CCOC(=O)[C@@H](F)ON1C(=O)N2C[C@H]1C=C(C)[C@H]2C(N)=O | – | – | – | – | – | – | – | – | – | – | 45 | – |
| CC1=C[C@@H]2CN(C(=O)N2O[C@@H](F)C(=O)O)[C@@H]1C(=O)NC1COC1 | 54 | 12 | 4 µg/mL (≈ 12.1 µM) | 660 | 260 | 440 | 55 | > 32 µg/mL | > 32 µg/mL | 16 µg/mL (≈ 48.6 µM) | – | – |
| CC1=C[C@@H](C(N)=O)N2C[C@@H]1N(O[C@@H](F)C(=O)O)C2=O (racemic) | 300 | 19 | 0.06 µg/mL (≈ 0.22 µM) | 26 | 1300 | 20 | 67 | < 0.06 µg/mL | > 32 µg/mL | – | – | – |
| CC1=C[C@@H]2CN(C(=O)N2O[C@@H](F)C(=O)O)[C@@H]1C(N)=O | 71 | 15 | 2 µg/mL (≈ 7.32 µM) | 19 | 180 | 13 | 63 | 1 µg/mL (≈ 3.66 µM) | > 32 µg/mL | 8 µg/mL (≈ 29.3 µM) | – | – |
| CCOC(=O)[C@H](F)ON1C(=O)N2C[C@H]1C(C)=C[C@H]2C(N)=O (racemic) | – | – | – | – | – | – | – | – | – | – | 71 | – |
| CC1=C[C@@H]2CN(C(=O)N2O[C@H](F)C(=O)OC(C)C)[C@@H]1C(N)=O | – | – | – | – | – | – | – | – | – | – | 38 | – |
